Laboratory results: ChEMBL document CHEMBL1142454, “Synthesis and evaluation of novel 4-amino-4,6-androstadiene-3,17-dione: an analog of formestane” (2008)

Tests used:
Design in all cases: scale not given: the % may be the effect or the level left
LOX IMVI = test: Antitumor activity against human LOXIMVI cells assessed as reduction of cell growth at 10 uM after 48 hrs by SRB assay; type: functional
Method in brief: (§1)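 NCI 60-cell-line primary screen, single dose 10^-5 M (final). Cells grown in RPMI 1640 with 5% FBS and 2 mM L-glutamine, seeded at 5000–40,000 cells/well and preincubated 24 h at 37 °C, 5% CO2. Compound is dissolved in DMSO, diluted in medium with gentamicin, and exposed 48 h. Cells are fixed with 10% TCA (final) and stained with 0.4% SRB; absorbance is read at 515 nm. Readout is growth percentage.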

OVCAR-3 = test: Antitumor activity against human OVCAR-3 cells assessed as reduction of cell growth at 10 uM after 48 hrs by SRB assay; type: functional; method in brief: as §1
SK-OV-3 = test: Antitumor activity against human SKOV3 cells assessed as reduction of cell growth at 10 uM after 48 hrs by SRB assay; type: functional; method in brief: as §1
TK-10 = test: Antitumor activity against human TK-10 cells assessed as reduction of cell growth at 10 uM after 48 hrs by SRB assay; type: functional
Method in brief: (§2)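 NCI-60 one-dose primary screen at 10^-5 M final. Cells grown in RPMI 1640 with 5% FBS and 2 mM L-glutamine, plated at 5000–40,000 cells/well and preincubated 24 h at 37 °C, 5% CO2. Drug stocks in DMSO, diluted in medium with gentamicin. Exposure 48 h, then fixed in situ with TCA (10% final) for 60 min at 4 °C. Stained with 0.4% SRB in 1% acetic acid, bound dye solubilized in 10 mM trizma base, absorbance read at 515 nm. Reported as mean growth percent; negative values indicate cell kill.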

ACHN = test: Antitumor activity against human ACHN cells assessed as reduction of cell growth at 10 uM after 48 hrs by SRB assay; type: functional; method in brief: as §1
[1] = Antitumor activity against human 786-O cells assessed as reduction of cell growth at 10 uM after 48 hrs by SRB assay; type: functional, 786-0; method in brief: as §1
NCI-H322M = test: Antitumor activity against human NCI-H322M cells assessed as reduction of cell growth at 10 uM after 48 hrs by SRB assay; type: functional; method in brief: as §1
[2] = Antitumor activity against human HCT 116 cells assessed as reduction of cell growth at 10 uM after 48 hrs by SRB assay; type: functional; method in brief: as §1
SF-539 = test: Antitumor activity against human SF-539 cells assessed as reduction of cell growth at 10 uM after 48 hrs by SRB assay; type: functional; method in brief: as §1
HT-29 = test: Antitumor activity against human HT-29 cells assessed as reduction of cell growth at 10 uM after 48 hrs by SRB assay; type: functional; method in brief: as §1
K562 = test: Antitumor activity against human K-562 cells assessed as reduction of cell growth at 10 uM after 48 hrs by SRB assay; type: functional; method in brief: as §1
SF-268 = test: Antitumor activity against human SF-268 cells assessed as reduction of cell growth at 10 uM after 48 hrs by SRB assay; type: functional; method in brief: as §1
[3] = Antitumor activity against human Hs 578T cells assessed as reduction of cell growth at 10 uM after 48 hrs by SRB assay; type: functional; method in brief: as §1
MDA-MB-435 = test: Antitumor activity against human MDA-MB-435 cells assessed as reduction of cell growth at 10 uM after 48 hrs by SRB assay; type: functional; method in brief: as §1
NCI-H460 = test: Antitumor activity against human NCI-H460 cells assessed as reduction of cell growth at 10 uM after 48 hrs by SRB assay; type: functional; method in brief: as §1
SR = test: Antitumor activity against human SR cells assessed as reduction of cell growth at 10 uM after 48 hrs by SRB assay; type: functional; method in brief: as §2
IGROV-1 = test: Antitumor activity against human IGROV1 cells assessed as reduction of cell growth at 10 uM after 48 hrs by SRB assay; type: functional; method in brief: as §1
OVCAR-8 = test: Antitumor activity against human OVCAR8 cells assessed as reduction of cell growth at 10 uM after 48 hrs by SRB assay; type: functional; method in brief: as §1
HCT-15 = test: Antitumor activity against human HCT-15 cells assessed as reduction of cell growth at 10 uM after 48 hrs by SRB assay; type: functional; method in brief: as §1
RXF 393 = test: Antitumor activity against human RXF 393 cells assessed as reduction of cell growth at 10 uM after 48 hrs by SRB assay; type: functional; method in brief: as §1
HCC 2998 = test: Antitumor activity against human HCC2998 cells assessed as reduction of cell growth at 10 uM after 48 hrs by SRB assay; type: functional; method in brief: as §1
HOP-92 = test: Antitumor activity against human HOP-92 cells assessed as reduction of cell growth at 10 uM after 48 hrs by SRB assay; type: functional; method in brief: as §1
OVCAR-4 = test: Antitumor activity against human OVCAR4 cells assessed as reduction of cell growth at 10 uM after 48 hrs by SRB assay; type: functional; method in brief: as §1
T47D = test: Antitumor activity against human T47D cells assessed as reduction of cell growth at 10 uM after 48 hrs by SRB assay; type: functional; method in brief: as §2
SF-295 = test: Antitumor activity against human SF-295 cells assessed as reduction of cell growth at 10 uM after 48 hrs by SRB assay; type: functional; method in brief: as §1
M14 = test: Antitumor activity against human M14 cells assessed as reduction of cell growth at 10 uM after 48 hrs by SRB assay; type: functional; method in brief: as §1
EKVX = test: Antitumor activity against human EKVX cells assessed as reduction of cell growth at 10 uM after 48 hrs by SRB assay; type: functional; method in brief: as §1
HL-60(TB) = test: Antitumor activity against human HL-60(TB) cells assessed as reduction of cell growth at 10 uM after 48 hrs by SRB assay; type: functional; method in brief: as §1
CAKI-1 = test: Antitumor activity against human Caki-1 cells assessed as reduction of cell growth at 10 uM after 48 hrs by SRB assay; type: functional; method in brief: as §1
DU-145 = test: Antitumor activity against human DU145 cells assessed as reduction of cell growth at 10 uM after 48 hrs by SRB assay; type: functional; method in brief: as §1
Malme-3M = test: Antitumor activity against human MALME-3M cells assessed as reduction of cell growth at 10 uM after 48 hrs by SRB assay; type: functional; method in brief: as §1
CCRF-CEM = test: Antitumor activity against human CCRF-CEM cells assessed as reduction of cell growth at 10 uM after 48 hrs by SRB assay; type: functional; method in brief: as §1
COLO 205 = test: Antitumor activity against human COLO205 cells assessed as reduction of cell growth at 10 uM after 48 hrs by SRB assay; type: functional; method in brief: as §1
MCF7 = test: Antitumor activity against human MCF7 cells assessed as reduction of cell growth at 10 uM after 48 hrs by SRB assay; type: functional; method in brief: as §1
BT-549 = test: Antitumor activity against human BT-549 cells assessed as reduction of cell growth at 10 uM after 48 hrs by SRB assay; type: functional; method in brief: as §1
A498 = test: Antitumor activity against human A-498 cells assessed as reduction of cell growth at 10 uM after 48 hrs by SRB assay; type: functional; method in brief: as §1
SK-MEL-5 = test: Antitumor activity against human SK-MEL-5 cells assessed as reduction of cell growth at 10 uM after 48 hrs by SRB assay; type: functional; method in brief: as §1
PC-3 = test: Antitumor activity against human PC-3 cells assessed as reduction of cell growth at 10 uM after 48 hrs by SRB assay; type: functional; method in brief: as §1

C[C@]12CC[C@H]3[C@@H](CCC4=CC(=O)CC[C@@]43CF)[C@@H]1CCC2=O
Activity (LOX IMVI): 96.65% | Activity (OVCAR-3): 119.07% | Activity (SK-OV-3): 120.5% | Activity (TK-10): 114.8% | Activity (ACHN): 119.9% | Activity [1]: 105.6% | Activity (NCI-H322M): 101.55% | Activity [2]: 110.19% | Activity (SF-539): 105.8% | Activity (HT-29): 116.4% | Activity (K562): 93.48% | Activity (SF-268): 109.8% | Activity [3]: 127.96% | Activity (MDA-MB-435): 100.91% | Activity (NCI-H460): 108.88% | Activity (SR): 118.7% | Activity (IGROV-1): 62.42% | Activity (OVCAR-8): 94.26% | Activity (HCT-15): 106.17% | Activity (RXF 393): 67.71% | Activity (HCC 2998): 139.86% | Activity (HOP-92): 113.59% | Activity (OVCAR-4): 98.85% | Activity (T47D): 39.44% | Activity (SF-295): 106.3% | Activity (M14): 102.8% | Activity (EKVX): 94.85% | Activity (HL-60(TB)): 112.8% | Activity (CAKI-1): 111% | Activity (DU-145): 116.2% | Activity (Malme-3M): 94.17% | Activity (CCRF-CEM): 88.21% | Activity (COLO 205): 134.97% | Activity (MCF7): 130.43% | Activity (BT-549): 97.23% | Activity (A498): 111.1% | Activity (SK-MEL-5): 108.7%

CCOC1=C2CC[C@@H]3[C@H](CC[C@]4(C)C(=O)CC[C@@H]34)[C@@]2(C)CCC1=O
Activity (LOX IMVI): 100.3% | Activity (OVCAR-3): 128.63% | Activity (SK-OV-3): 111.3% | Activity (TK-10): 100.6% | Activity (ACHN): 105.1% | Activity [1]: 103.4% | Activity (NCI-H322M): 95.97% | Activity (PC-3): 96.5% | Activity [2]: 103.2% | Activity (SF-539): 111.3% | Activity (HT-29): 98.16% | Activity (K562): 94.09% | Activity (SF-268): 128.3% | Activity [3]: 118.13% | Activity (MDA-MB-435): 104.79% | Activity (NCI-H460): 83.36% | Activity (SR): 104.9% | Activity (IGROV-1): 85.75% | Activity (OVCAR-8): 98.96% | Activity (HCT-15): 110.45% | Activity (RXF 393): 117.9% | Activity (HCC 2998): 125.75% | Activity (HOP-92): 92.93% | Activity (OVCAR-4): 96.98% | Activity (T47D): 117.94% | Activity (SF-295): 114% | Activity (M14): 103.8% | Activity (EKVX): 111.14% | Activity (HL-60(TB)): 112.2% | Activity (CAKI-1): 115.2% | Activity (DU-145): 123.2% | Activity (Malme-3M): 87.47% | Activity (CCRF-CEM): 91.63% | Activity (COLO 205): 132.65% | Activity (MCF7): 108.56% | Activity (BT-549): 93.87% | Activity (A498): 105.6% | Activity (SK-MEL-5): 99.39%
